Measurements taken from ChEMBL document CHEMBL2034980, “N⁴-Phenyl-substituted 2-acetylpyridine thiosemicarbazones: cytotoxicity against human tumor cells, structure-activity relationship studies and investigation on the mechanism of action” (Bioorg Med Chem, 2012).
Calls of active or inactive are those of the source.

Key:
T98G [1] = test: Induction of apoptosis in human T98G cells assessed as chromatin condensation at 1 uM after 48 hrs by DAPI staining; format: functional, cell-based
Outline: (§1)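 Cells were treated at 1 μM for 48 h, washed in PBS and fixed in 70% methanol for 30 min at room temperature. They were stained with 0.4 μg mL⁻¹ DAPI for 1 h in the dark, and nuclear condensation and fragmentation were scored by fluorescence microscopy (385–410 nm).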

MCF7 [2] = test: Induction of apoptosis in human MCF7 cells assessed as cell shrinkage at 1 uM after 48 hrs by DAPI staining; format: functional, cell-based
T98G [3] = test: Induction of apoptosis in human T98G cells assessed as cell shrinkage at 1 uM after 48 hrs by DAPI staining; format: functional, cell-based
T98G [4] = test: Induction of apoptosis in human T98G cells assessed as membrane blebbing at 1 uM after 48 hrs […]; format: functional, cell-based
MCF7 [5] = test: Cytotoxicity against human MCF7 cells after 48 hrs by MTT assay; format: functional, cell-based; conditions: for IC50: MCF7, 48 h, read-out: IC50
Outline: (§2)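 MTT assay. Cells were grown in DMEM with 10% FBS and penicillin/streptomycin at 37 °C under 5% CO2, seeded at 1–2×10^3 cells/well and treated 12 h later with 1×10^-12 to 1×10^-5 M ([…] from DMSO stock, final DMSO <0.5%) for 48 h. MTT was added at 0.5 mg mL⁻¹, formazan dissolved in DMSO and read at 570 nm. IC50 is the concentration giving 50% cytotoxicity. Quadruplicates, ≥3 independent experiments.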

HeLa [6] = test: Induction of mitotic arrest in human HeLa cells assessed as reduction in tubulin intensity by Hoechst 33342 staining; format: functional; conditions: read-out: MEC
Outline: (§3)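 HeLa cells (8000/well, collagen-coated plates) were dosed in quadruplicate within 4–6 h of seeding with 10 twofold dilutions or vehicle (0.1% DMSO) for 18 h at 37 °C. Cells were fixed, stained with Hoechst 33342 and immunostained for phosphohistone H3 (Ser10) and α-tubulin, then analysed by automated imaging. Positivity threshold: mean of 28 vehicle wells +1 SD. Values reported as MDEC and EC50.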

MCF7 [7] = test: Induction of apoptosis in human MCF7 cells assessed as DNA fragmentation at 1 uM after 48 hrs by DAPI staining; format: functional, cell-based; outline: as §1
Bos taurus [8] = species: Bos taurus; test: Inhibition of bovine brain tubulin polymerization at 5 to 20 uM after 10 mins by spectrophotometry
Outline: (§4)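 Bovine brain tubulin (10 μM; 1 mg mL⁻¹) in 0.8 M monosodium glutamate with 1% DMSO was pre-incubated with compound (four twofold dilutions) at 30 °C, then cooled to 0 °C for 10 min. GTP (0.4 mM) was added and the temperature raised to 37 °C while A350 was followed.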

HeLa [9] = test: Induction of mitotic arrest in human HeLa cells assessed as nuclear condensation by Hoechst 33342 staining; format: functional; conditions: read-out: MEC; outline: as §3
MCF7 [10] = test: Induction of apoptosis in human MCF7 cells assessed as chromatin condensation at 1 uM after 48 hrs by DAPI staining; format: functional, cell-based; outline: as §1
U-87MG ATCC [11] = test: Induction of apoptosis in human U87 cells assessed as DNA fragmentation at 1 uM after 48 hrs by DAPI staining; format: functional, cell-based; outline: as §1
U-87MG ATCC [12] = test: Induction of apoptosis in human U87 cells assessed as irregularities in cellular shape at 1 uM after 48 hrs by DAPI staining; format: functional, cell-based
MCF7 [13] = test: Induction of apoptosis in human MCF7 cells assessed as chromatin condensation at 1 uM after 48 hrs by acridine orange/ethidium bromide staining-based microscopy; format: functional, cell-based
Outline: (§5)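 After 48 h at 1 μM, cells were incubated for 15 min in serum-free medium containing 1 μg mL⁻¹ acridine orange and 1 μg mL⁻¹ ethidium bromide. The medium was removed and cells imaged by inverted fluorescence microscopy (530–650 nm). Green/orange nuclear patterns and acidic cytoplasmic vacuoles were scored.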

U-87MG ATCC [14] = test: Induction of apoptosis in human U87 cells assessed as chromatin condensation at 1 uM after 48 hrs by DAPI staining; format: functional, cell-based; outline: as §1
T98G [15] = test: Cytotoxicity against human T98G cells expressing mutant p53 after 48 hrs by MTT assay; format: functional, cell-based; conditions: for IC50: read-out: IC50; outline: as §2
HeLa [16] = test: Induction of mitotic arrest in human HeLa cells assessed as reduction in cell density by immunofluorescence staining; format: functional, cell-based
Outline: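 HeLa cells (8000/well), collagen-coated plates, dosed within 4-6 h of seeding in quadruplicate with 10 twofold dilutions or vehicle (DMSO 0.1% final); 18 h at 37 °C, 5% CO2. Formaldehyde fixation, Hoechst 33342 nuclear stain, anti-α-tubulin/anti-phosphohistone H3 immunostaining; automated high-content imaging. Cell density from nuclear counts; EC50 read from dose-response cell density curves.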

[17] = Haemolytic activity in human RBC after 1 hr by photometry; format: ADME, cell-based; conditions: Erythrocyte
Outline: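 Human EDTA blood was spun at 700xg for 10 min and the erythrocytes washed three times in cold PBS pH 7.4, then resuspended in it. Cells were incubated with varying compound concentrations for 1 h at 37 °C with shaking. After centrifugation, released haemoglobin was read at 540 nm to give the IC50. Mean ± SD, n = 4.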

T98G [18] = test: Induction of apoptosis in human T98G cells assessed as appearance of autophagolysosomes at 1 uM after 48 hrs by acridine orange/ethidium bromide staining-based microscopy; format: functional, cell-based; outline: as §5
MCF7 [19] = test: Induction of apoptosis in human MCF7 cells assessed as appearance of autophagolysosomes at 1 uM after 48 hrs by acridine orange/ethidium bromide staining-based microscopy; format: functional, cell-based; outline: as §5
T98G [20] = test: Induction of apoptosis in human T98G cells assessed as chromatin condensation at 1 uM after 48 hrs by acridine orange/ethidium bromide staining-based microscopy; format: functional, cell-based; outline: as §5
[21] = (§6) Cytotoxicity against human U87 cells expressing wild-type p53 after 48 hrs by MTT assay; format: functional, cell-based, U-87MG ATCC; conditions: U-87 MG, read-out: IC50; outline: as §2
U-87MG ATCC [22] = test: as §6; format: functional, cell-based; outline: as §2
T98G [23] = test: Induction of apoptosis in human T98G cells assessed as DNA fragmentation at 1 uM after 48 hrs by DAPI staining; format: functional, cell-based; outline: as §1
MCF7 [24] = test: Induction of apoptosis in human MCF7 cells assessed as irregularities in cellular shape at 1 uM after 48 hrs by DAPI staining; format: functional, cell-based
T98G [25] = test: Induction of apoptosis in human T98G cells assessed as irregularities in cellular shape at 1 uM after 48 hrs by DAPI staining; format: functional, cell-based
HeLa [26] = test: Induction of mitotic arrest in human HeLa cells assessed as mitotic index measuring phosphohistone H3-positive cells by Hoechst 33342 staining; format: functional; conditions: read-out: MEC; outline: as §3
Bos taurus [27] = species: Bos taurus; test: Total inhibition of bovine brain tubulin polymerization at concentration close to compound solubility limit after 10 mins by spectrophotometry; outline: as §4
U-87MG ATCC [28] = test: Induction of apoptosis in human U87 cells assessed as cell shrinkage at 1 uM after 48 hrs by DAPI staining; format: functional, cell-based
U-87MG ATCC [29] = test: Induction of apoptosis in human U87 cells assessed as chromatin condensation at 1 uM after 48 hrs by acridine orange/ethidium bromide staining-based microscopy; format: functional, cell-based; outline: as §5
MCF7 [30] = test: Induction of apoptosis in human MCF7 cells assessed as membrane blebbing at 1 uM after 48 hrs by DAPI staining; format: functional, cell-based
U-87MG ATCC [31] = test: Induction of apoptosis in human U87 cells assessed as membrane blebbing at 1 uM after 48 hrs by DAPI staining; format: functional, cell-based
U-87MG ATCC [32] = test: Induction of apoptosis in human U87 cells assessed as appearance of autophagolysosomes at 1 uM after 48 hrs by acridine orange/ethidium bromide staining-based microscopy; format: functional, cell-based; outline: as §5

Row | Structure (SMILES) | Activity (T98G [1]) | Activity (MCF7 [2]) | Activity (T98G [3]) | Activity (T98G [4]) | Activity (MCF7 [5]) | IC50 (MCF7 [5]) | Activity (MCF7 [7]) | Activity (MCF7 [10]) | Activity (U-87MG ATCC [11]) | Activity (U-87MG ATCC [12]) | Activity (MCF7 [13]) | Activity (U-87MG ATCC [14]) | Activity (T98G [15]) | IC50 (T98G [15]) | IC50 [17] | Activity (T98G [18]) | Activity (MCF7 [19]) | Activity (T98G [20]) | IC50 [21] | Activity (U-87MG ATCC [22]) | also measured
1 | CC(=NNC(=S)Nc1ccc(Cl)cc1)c1ccccn1 (mixture of isomers) | Active | Active | Active | Active | Dose-dependent effect | 8.5 nM | Active | Active | Active | Active | Active | Active | Dose-dependent effect | 5.9 nM | > 10000 nM | Active | Active | Active | 1.7 nM | Dose-dependent effect | minimal effective concentration (HeLa [6]): 3.6 µM; inhibition (Bos taurus [8]): Active; minimal effective concentration (HeLa [9]): 5.8 µM; EC50 (HeLa [16]): 9200 nM; Activity (T98G [23]): Active; Activity (MCF7 [24]): Active; Activity (T98G [25]): Active; minimal effective concentration (HeLa [26]): > 50 µM; inhibition (Bos taurus [27]): inactive; Activity (U-87MG ATCC [28]): Active; Activity (U-87MG ATCC [29]): Active; Activity (MCF7 [30]): Active; Activity (U-87MG ATCC [31]): Active; Activity (U-87MG ATCC [32]): Active
2 | CC(=NNC(=S)Nc1ccc(F)cc1)c1ccccn1 (mixture of isomers) | Active | Active | Active | Active | Dose-dependent effect | 1.2 nM | Active | Active | Active | Active | Active | Active | Dose-dependent effect | 17 nM | > 10000 nM | Active | Active | Active | 10 nM | Dose-dependent effect | Activity (T98G [23]): Active; Activity (MCF7 [24]): Active; Activity (T98G [25]): Active; Activity (U-87MG ATCC [28]): Active; Activity (U-87MG ATCC [29]): Active; Activity (MCF7 [30]): Active; Activity (U-87MG ATCC [31]): Active; Activity (U-87MG ATCC [32]): Active
3 | COc1cc2c(c(OC)c1OC)-c1ccc(OC)c(=O)cc1[C@@H](NC(C)=O)CC2 [COLCHICINE] |  |  |  |  |  |  |  |  |  |  |  |  |  |  |  |  |  |  |  |  | minimal effective concentration (HeLa [6]): 0.01 µM; minimal effective concentration (HeLa [9]): 0.01 µM; EC50 (HeLa [16]): 30 nM; minimal effective concentration (HeLa [26]): 0.02 µM
4 | CC(=NNC(=S)Nc1cccc([N+](=O)[O-])c1)c1ccccn1 (mixture of isomers) | Active | Active | Active | Active | Dose-dependent effect | 38 nM | Active | Active | Active | Active | Active | Active | Dose-dependent effect | 140 nM | > 10000 nM | Active | Active | Active | 69 nM | Dose-dependent effect | Activity (T98G [23]): Active; Activity (MCF7 [24]): Active; Activity (T98G [25]): Active; Activity (U-87MG ATCC [28]): Active; Activity (U-87MG ATCC [29]): Active; Activity (MCF7 [30]): Active; Activity (U-87MG ATCC [31]): Active; Activity (U-87MG ATCC [32]): Active
5 | CC(=NNC(S)=Nc1ccccc1Cl)c1ccccn1 (mixture of isomers) | Active | Active | Active | Active | Dose-dependent effect | 0.16 nM | Active | Active | Active | Active | Active | Active | Dose-dependent effect | 1.1 nM | > 10000 nM | Active | Active | Active | 2.6 nM | Dose-dependent effect | Activity (T98G [23]): Active; Activity (MCF7 [24]): Active; Activity (T98G [25]): Active; Activity (U-87MG ATCC [28]): Active; Activity (U-87MG ATCC [29]): Active; Activity (MCF7 [30]): Active; Activity (U-87MG ATCC [31]): Active; Activity (U-87MG ATCC [32]): Active
